From ChEMBL document CHEMBL1126770, “2,5-Dimethoxy congeners of (+)-and (-)-3-(3-hydroxyphenyl)-N-n- propylpiperidine” (1993)

Key:
[1] = tested on: Rattus norvegicus; test: DA2 antagonist activity was tested by its ability to decrease the arterial pressure in anesthetized rat at 30 ug/kg; format: functional, Artery
Summary of the method: (§1)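 Sprague-Dawley rats under urethane anaesthesia (900 mg/kg ip), with a femoral vein cannula for drug. Compound given iv as cumulative doses spaced 0.48 log10 units apart, each after responses had been stable ≥5 min. Mean arterial pressure was recorded from the femoral artery via a transducer, as decrease in mmHg. Three rats per compound; mean ± SD.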

[2] = tested on: Rattus norvegicus; test: DA2 antagonist activity was tested by its ability to decrease the heart rate in anesthetized rat at 100 ug/kg; format: functional
Summary of the method: (§2)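 Urethane-anaesthetised (900 mg/kg ip) Sprague-Dawley rats received iv cumulative doses via the femoral vein, at 0.48 log10 steps once responses had been stable ≥5 min. Heart rate came from a cardiotachometer triggered by the femoral arterial pulse, as decrease in beats/min. n = 3 rats per compound; mean ± SD.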

[3] = tested on: Rattus norvegicus; test: DA2 antagonist activity was tested by its ability to decrease the arterial pressure in anesthetized rat at 10 ug/kg; format: functional, Artery; summary of the method: as §1
[4] = tested on: Rattus norvegicus; test: DA2 antagonist activity was tested by its ability to decrease the heart rate in anesthetized rat at 30 ug/kg; format: functional; summary of the method: as §2
[5] = tested on: Rattus norvegicus; test: DA2 antagonist activity was tested by its ability to decrease the arterial pressure in anesthetized rat at 100 ug/kg; format: functional, Artery; summary of the method: as §1
[6] = tested on: Rattus norvegicus; test: DA2 antagonist activity was tested by the duration of onset of action of cardiovascular response at 10 ug/kg; format: functional, Heart
Summary of the method: (§3)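 In anaesthetised Sprague-Dawley rats (urethane 900 mg/kg ip), cumulative iv doses at 0.48 log10 intervals were given via the femoral vein after ≥5 min of stable responses. Duration of hypotension and bradycardia (min) was taken from femoral arterial pressure and pulse-triggered heart rate recordings. Three rats per compound; mean ± SD.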

[7] = tested on: Rattus norvegicus; test: DA2 antagonist activity was tested by its ability to decrease the heart rate in anesthetized rat at 10 ug/kg; format: functional; summary of the method: as §2
[8] = tested on: Rattus norvegicus; test: DA2 antagonist activity was tested by the duration of onset of action of cardiovascular response at 100 ug/kg; format: functional, Heart; summary of the method: as §3
[9] = tested on: Rattus norvegicus; test: DA2 antagonist activity was tested by the duration of onset of action of cardiovascular response at 30 ug/kg; format: functional, Heart; summary of the method: as §3
[10] = tested on: Rattus norvegicus; test: DA2 antagonist activity was tested by its to decrease the heart rate in anesthetized rat at 1000 ug/kg; format: functional; summary of the method: as §2
[11] = tested on: Rattus norvegicus; test: DA2 antagonist activity was tested by the duration of onset of action of cardiovascular response at 300 ug/kg; format: functional, Heart; summary of the method: as §3
[12] = tested on: Rattus norvegicus; test: DA2 antagonist activity was tested by its to decrease the heart rate in anesthetized rat at 300 ug/kg; format: functional; summary of the method: as §2
[13] = tested on: Rattus norvegicus; test: DA2 antagonist activity was tested by its ability to decrease the arterial pressure in anesthetized rat at 3000 ug/kg; format: functional, Artery; summary of the method: as §1
[14] = tested on: Rattus norvegicus; test: DA2 antagonist activity was tested by its to decrease the heart rate in anesthetized rat at 3000 ug/kg; format: functional; summary of the method: as §2
[15] = tested on: Rattus norvegicus; test: DA2 antagonist activity was tested by its ability to decrease the arterial pressure in anesthetized rat at 300 ug/kg; format: functional, Artery; summary of the method: as §1
[16] = tested on: Rattus norvegicus; test: DA2 antagonist activity was tested by the duration of onset of action of cardiovascular response at 1000 ug/kg; format: functional, Heart; summary of the method: as §3
[17] = tested on: Rattus norvegicus; test: DA2 antagonist activity was tested by the duration of onset of action of cardiovascular response at 3000 ug/kg; format: functional, Heart; summary of the method: as §3
[18] = tested on: Rattus norvegicus; test: DA2 antagonist activity was tested by the duration of onset of action of cardiovascular response at 1000 ug/kg; Insufficient sample for statistical treatment; format: functional, Heart
[19] = tested on: Rattus norvegicus; test: DA2 antagonist activity was tested by its ability to decrease the heart rate in anesthetized rat at 1000 ug/kg; format: functional; summary of the method: as §2
[20] = tested on: Rattus norvegicus; test: DA2 antagonist activity was tested by its ability to decrease the heart rate in anesthetized rat at 3000 ug/kg; format: functional; summary of the method: as §2
[21] = tested on: Rattus norvegicus; test: DA2 antagonist activity was tested by its ability to decrease the arterial pressure in anesthetized rat at […] ug/kg; format: functional, Artery; summary of the method: as §1
[22] = tested on: Rattus norvegicus; test: DA2 antagonist activity was tested by its ability to decrease the heart rate in anesthetized rat at 300 ug/kg; format: functional; summary of the method: as §2

CCCN1CCC[C@H](c2cccc(O)c2)C1
Decrease in pressure [1]: 16 mmHg
Decrease in heart rate [2]: 44 beats min-1
Decrease in pressure [3]: 5 mmHg
Decrease in heart rate [4]: 37 beats min-1
Decrease in pressure [5]: 23 mmHg
Duration of action [6]: 6 min
Decrease in heart rate [7]: 13 beats min-1
Duration of action [8]: 14 min
Duration of action [9]: 10 min

CCCN1CCCC(c2cc(OC)ccc2OC)C1 (racemic)
Decrease in heart rate [10]: 35 beats min-1
Duration of action [11]: 5 min
Decrease in heart rate [12]: 17 beats min-1
Decrease in pressure [13]: 23 mmHg
Decrease in heart rate [14]: 45 beats min-1
Decrease in pressure [15]: 10 mmHg
Duration of action [16]: 8 min
Duration of action [17]: 13 min

CCCN1CCCC(c2cc(OC)ccc2OC)C1 (single isomer, unassigned; (+))
Duration of action [18]: 18 min
Decrease in heart rate [19]: 30 beats min-1

CCCN1CCCC(c2cc(OC)ccc2OC)C1 (single isomer, unassigned; (-))
Duration of action [11]: 2 min
Decrease in heart rate [19]: 40 beats min-1
Decrease in heart rate [20]: 45 beats min-1
Decrease in pressure [21]: 27 mmHg
Decrease in heart rate [22]: 10 beats min-1
Decrease in pressure [15]: 15 mmHg
Duration of action [16]: 5 min
Duration of action [17]: 10 min
